According to article PMC4785611 (British Journal of Haematology, 2016):
Entries after “also recorded” stand apart in the source; their conditions may differ.

Tests used:
[1] = test system: patients with multiple myeloma; conditions: of 526 patients; ref Siegel et al, 2013; cited from earlier work
[2] = test system: Japanese patients with relapsed and/or refractory multiple myeloma; test: Phase 1/2 study ONO-7057-01: adverse events; type: in vivo, human
Procedure, shortened: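 Safety set was all patients given ≥1 IV dose (10 min; Days 1, 2, 8, 9, 15, 16 of 28-day cycles). Pre-medication was 4 mg oral or IV dexamethasone, with hydration in Cycle 1. Cycle 1 also had prophylactic antibiotics, plus acyclovir if herpes history. Patients with Grade ≥3 or painful Grade 2 PN or prior ILD were excluded. AEs were graded by NCI-CTCAE v4.0 through Cycle 6, with later cycles included.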

[3] = test system: Japanese patients with relapsed and/or refractory multiple myeloma; test: Phase 1 dose escalation: dose-limiting toxicity in Cycle 1; type: in vivo, human; conditions: for Dose-limiting toxicity (DLT): Cycle 1
Procedure, shortened: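 Test compound was given IV over 10 min on Days 1, 2, 8, 9, 15 and 16 of 28-day cycles. The 20/27 arm received 20 mg/m2 on Days 1–2 of Cycle 1 and 27 mg/m2 from Day 8. Three or six patients per cohort: 1/3 DLT added three patients. At 2/3 or 3/6, the prior level became the recommended dose. No G-CSF was allowed during Cycle 1 evaluation.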

Structure (SMILES): CC(C)C[C@H](NC(=O)[C@H](CCc1ccccc1)NC(=O)CN1CCOCC1)C(=O)N[C@@H](Cc1ccccc1)C(=O)N[C@@H](CC(C)C)C(=O)[C@@]1(C)CO1 [carfilzomib]
- PN Grade ≥3, patients, integrated analysis [1]: seven
- Peripheral neuropathy under study treatment, preferred terminology (Grade) ([2]; Patient No. 1, 20 mg/m^2, baseline PN Grade 1, worst PN Grade before the study 3): Peripheral neuropathy (2)
- Interstitial lung disease (ILD) ([2]; Total, N = 50): No ILD was observed
- AEs leading to death ([2]; during administration period or within 30 days after final administration): No AEs led to death
- New PN in patients who had never experienced PN before enrolment ([2]; five patients without PN history): no new cases of PN occurred and did not develop PN and none
- Patients with PN at baseline in whom carfilzomib exacerbated PN ([2]; of 35 patients with PN at baseline): three
- Patients believed to have infections leading to treatment interruption (pneumonia, fever) ([2]; of the 24 patients whose treatment was interrupted): three
- Patients with treatment interrupted because of neutropenia ([2]; of the 24 patients whose treatment was interrupted, seven events): five
- Dose-limiting toxicity (DLT) ([3]; 15 mg/m^2 cohort, four patients (one not evaluable)): no DLT was observed
- Dose-limiting toxicity (DLT) ([3]; 20/27 mg/m^2 cohort, seven patients (one not evaluable)): no DLT was observed
- Maximum tolerated dose (MTD) ([3]; doses 15, 20 and 20/27 mg/m^2): did not reach the maximum tolerated dose; also recorded: did not reach the MTD
